Experiment [1] concerns the target T1, Glutamine synthetase (Escherichia coli K-12, UniProt P0A9C5).
T1 sequence (P0A9C5 whole entry): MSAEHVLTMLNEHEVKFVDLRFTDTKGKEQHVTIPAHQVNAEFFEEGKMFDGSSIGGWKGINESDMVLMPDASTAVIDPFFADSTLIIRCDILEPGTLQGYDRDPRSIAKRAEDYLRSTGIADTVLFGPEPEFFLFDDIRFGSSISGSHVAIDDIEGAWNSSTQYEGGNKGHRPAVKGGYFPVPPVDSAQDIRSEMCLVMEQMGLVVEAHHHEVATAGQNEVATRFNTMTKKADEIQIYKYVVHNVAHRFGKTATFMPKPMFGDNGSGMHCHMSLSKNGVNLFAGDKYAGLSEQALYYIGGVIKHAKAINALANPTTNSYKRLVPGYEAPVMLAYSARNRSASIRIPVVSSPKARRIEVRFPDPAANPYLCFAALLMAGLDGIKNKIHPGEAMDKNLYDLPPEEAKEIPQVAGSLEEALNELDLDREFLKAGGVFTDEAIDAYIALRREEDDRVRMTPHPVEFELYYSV
Briefly: Inhibitory concentration against glutamine synthetase incubated at 37 degree C for 20 minutes in pH 7.4. In a few lines:
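Fully activated E. coli strain W GS (30 pkat) in 50 mM Tris-HCl pH 7.4 with 100 mM glutamate, 5 mM ATP, 1 mM NH4Cl and 25 mM MgCl2, run at 37 °C for up to 20 min. Phosphate release was measured from the initial linear rate. IC50 came from linear regression of % control against log concentration.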

Experiment [2] concerns the target T1, Glutamine synthetase. As to the kind of experiment: (§1) Binding affinity towards glutamine synthetase. In a few lines: (§2)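 E. coli strain W glutamine synthetase (fully activated), full forward reaction read by inorganic phosphate release at 37 °C, pH 7.4 Tris-HCl. Glutamate was varied from 15 to 80 mM, with ATP and NH4Cl fixed at standard levels. At least four inhibitor levels were tested, each dose at least in triplicate. Ki came from Lineweaver–Burk plots and is given as mean ± SEM.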

In experiment [3] the target is T1, Glutamine synthetase. Described as §1. Summed up: as §2
This is another data set of the same source.

Regarding `NCP(=O)(O)CC[C@H](N)C(=O)O`, the IC50 against Glutamine synthetase [1] amounted to 1 µM. In addition, the Ki on Glutamine synthetase [2] and on Glutamine synthetase [3] was 0.59 µM throughout.
In the case of `NCCP(=O)(O)CC[C@H](N)C(=O)O`, the IC50 on Glutamine synthetase [1] was determined as 55 µM. In addition, the inhibitory constant (Ki) at Glutamine synthetase [2] and on Glutamine synthetase [3] was 13 µM each time.
In turn, `N[C@@H](CCP(=O)(O)CCC(=O)O)C(=O)O` had a half-inhibitory concentration (IC50) against Glutamine synthetase [1] of 970 µM. The results for the Ki on Glutamine synthetase [2] and at Glutamine synthetase [3] were 150 µM and 147 µM, respectively.
The corresponding values for `CP(=O)(O)CC[C@H](N)C(=O)O` are 1.2 µM, 0.6 µM and 0.6 µM.
`N[C@@H](CCP(=O)(O)CO)C(=O)O` gave an IC50 against Glutamine synthetase [1] of 10.4 µM. The Ki at Glutamine synthetase [2] and at Glutamine synthetase [3] was 2.1 µM each time.
`C[C@@H](N)P(=O)(O)CC[C@H](N)C(=O)O`: on Glutamine synthetase [1], the 50% inhibitory concentration (IC50) turned out to be 31 µM. Besides, the inhibitory constant (Ki) at Glutamine synthetase [2] and at Glutamine synthetase [3] was 3.4 µM throughout.
As to `C[C@H](N)P(=O)(O)CC[C@H](N)C(=O)O` (mixture of isomers), the IC50 against Glutamine synthetase [1] worked out at 33 µM. Also, the inhibition constant Ki at Glutamine synthetase [2] and at Glutamine synthetase [3] was 3.7 µM in each case.

By IC50 is commonly meant the concentration that gives 50% inhibition. One may read the Ki as a dissociation constant, usually derived from enzyme kinetics or from competition with a known ligand. A lower Ki goes with a stronger hold on the target.
